Measured values reported in paper PMC6880868 (Cancer cell, 2019).

Columns and labels:
[1] = tested on: transcriptional activity of STAT3; test: STAT3-luciferase reporter assay; assay type: cell-based, human; conditions: Homo sapiens, MOLM16, 24 h, read-out: IC50, transcriptional activity of STAT3
[2] = tested on: MOLM-16 and SU-DHL-1 cell lines; test: Cell cycle analysis by flow cytometry; assay type: cell-based, human; conditions: 1 μM, 48 hr
Method in brief: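 After treatment, cells were washed twice in cold PBS and fixed overnight in 50% ethanol. They were stained 1 hr at 4°C with PI (50 μg/ml) plus DNase-free RNase A (0.2 μg/ml), then analysed by flow cytometry.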

[3] = tested on: STAT1, STAT4 and other STATs; test: Degradation of other STAT proteins in cells; assay type: cell-based, human
Method in brief: (§1)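 Treated cells were lysed in cell lysis buffer, resolved by SDS-PAGE, transferred to PVDF and probed by immunoblotting.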

STAT2 = STAT2 (Homo sapiens, UniProt P52630); test: Bio-Layer Interferometry binding, STAT2
Method in brief: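 Purified recombinant human STAT proteins were biotinylated, then direct binding of the test compound was measured by Bio-Layer Interferometry to give Kd.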

[4] = tested on: leukemia and lymphoma cell lines; test: 4-day CellTiter Glo cell viability assay, leukemia and lymphoma cell line panel; assay type: cell-based, human
MOLM-16 tumors = test: MOLM-16 xenograft efficacy; assay type: in vivo, NOD/SCID female mice
Method in brief: (§2)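 NOD/SCID female mice were injected subcutaneously in 5 mg/ml Matrigel with MOLM-16 (3 × 10^6), SU-DHL-1 (1 × 10^7) or SUP-M2 (1 × 10^7) cells. At about 150 mm3, mice were size-matched and randomised. Test compound or vehicle (10% PEG400 + 90% PBS) was given on the indicated schedules. Tumours were measured 2–3 times weekly, with volume = length×width²/2. TGI was calculated from group medians.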

[5] = tested on: c-Myc; STAT3 Y705 phosphorylation; test: Immunoblotting of c-Myc and pSTAT3; assay type: cell-based, human; conditions: 0.5 μM, 24 hr
Method in brief: as §1

STAT3 [6] = biological target: T1, STAT3 (Homo sapiens, UniProt P40763); test: Fluorescence polarization; assay type: binding
Method in brief: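 Competitive fluorescence polarisation assay. Recombinant STAT3 (25 nM) was premixed 5 min with 2.5 nM 5-FAM-labelled STAT3 SH2-domain ligand. The mix was added to serially diluted test compound and read after 1 hr at room temperature. Buffer: 50 mM NaCl, 10 mM HEPES pH 7.5, 1 mM EDTA, 0.01% Triton X-100, 2 mM DTT. IC50 came from nonlinear regression and was converted to Ki.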
Target sequence in this assay (P40763 127-688): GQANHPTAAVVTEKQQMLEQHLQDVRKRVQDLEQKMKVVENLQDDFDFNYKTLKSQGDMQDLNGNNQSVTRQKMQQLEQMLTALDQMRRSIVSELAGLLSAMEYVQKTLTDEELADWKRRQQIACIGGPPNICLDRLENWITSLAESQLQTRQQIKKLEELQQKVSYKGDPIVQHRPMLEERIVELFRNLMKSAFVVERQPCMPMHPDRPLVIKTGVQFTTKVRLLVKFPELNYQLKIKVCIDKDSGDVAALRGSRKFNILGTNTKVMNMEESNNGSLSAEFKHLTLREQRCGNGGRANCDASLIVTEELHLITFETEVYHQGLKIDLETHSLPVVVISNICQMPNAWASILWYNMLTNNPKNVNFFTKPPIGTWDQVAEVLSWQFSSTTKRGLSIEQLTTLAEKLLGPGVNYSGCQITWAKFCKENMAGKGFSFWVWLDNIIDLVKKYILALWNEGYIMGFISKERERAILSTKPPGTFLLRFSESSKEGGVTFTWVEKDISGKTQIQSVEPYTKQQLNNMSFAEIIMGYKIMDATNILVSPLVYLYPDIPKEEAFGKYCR

MOLM-16 = test: 4-day CellTiter Glo cell viability assay, MOLM-16; assay type: cell-based; conditions: Homo sapiens, MOLM16, 96 h, read-out: IC50, growth inhibition
STAT3 [7] = biological target: T1, STAT3; test: Pharmacodynamics: STAT3 protein in xenograft tumors; assay type: in vivo, NOD/SCID mice bearing human xenograft tumors
Target sequence in this assay (P40763 whole entry): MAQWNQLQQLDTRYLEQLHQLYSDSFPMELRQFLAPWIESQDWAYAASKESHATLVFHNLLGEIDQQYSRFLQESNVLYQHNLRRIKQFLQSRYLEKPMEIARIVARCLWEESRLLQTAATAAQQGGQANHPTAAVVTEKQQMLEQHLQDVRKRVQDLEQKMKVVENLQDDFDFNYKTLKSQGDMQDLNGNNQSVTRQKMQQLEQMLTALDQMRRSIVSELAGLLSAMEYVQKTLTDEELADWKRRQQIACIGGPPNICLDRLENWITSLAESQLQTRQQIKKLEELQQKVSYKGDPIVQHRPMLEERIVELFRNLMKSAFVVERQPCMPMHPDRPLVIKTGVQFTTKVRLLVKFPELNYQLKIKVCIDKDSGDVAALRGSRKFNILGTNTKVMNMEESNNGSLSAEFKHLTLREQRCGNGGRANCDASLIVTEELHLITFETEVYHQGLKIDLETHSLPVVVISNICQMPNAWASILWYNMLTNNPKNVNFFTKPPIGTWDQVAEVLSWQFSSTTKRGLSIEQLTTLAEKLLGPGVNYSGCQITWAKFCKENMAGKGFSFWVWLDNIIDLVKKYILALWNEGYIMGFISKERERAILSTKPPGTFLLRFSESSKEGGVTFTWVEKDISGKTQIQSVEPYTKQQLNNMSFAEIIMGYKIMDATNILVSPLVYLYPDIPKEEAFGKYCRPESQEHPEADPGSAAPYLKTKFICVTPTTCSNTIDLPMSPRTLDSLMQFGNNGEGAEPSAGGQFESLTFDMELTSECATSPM

STAT3 [8] = biological target: T1, STAT3; test: STAT3 protein degradation in human cells; assay type: cell-based
Method in brief: as §1
Target sequence in this assay (P40763 whole entry): as above

[9] = tested on: IKZF1, IKZF3, CK1α, GSPT1; test: Immunoblotting of CRBN neo-substrates; assay type: cell-based, human; conditions: 24 hr; SD-36 0.5 μM, lenalidomide 1 μM
[10] = Toxicity in immune competent mice; assay type: in vivo, CD-1 female mice
Method in brief: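 Female CD-1 mice were given test compound i.v. at 50 or 100 mg/kg, or vehicle (10% PEG400 + 90% PBS), three times weekly for three weeks. Body weight was recorded 2–3 times per week. At the end, blood and major organs were taken for haematology, serum chemistry, organ coefficients and histology.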

STAT3 target genes = test: qRT-PCR of STAT3 target genes in MOLM-16 cells; assay type: cell-based, human; conditions: MOLM-16, 1 μM, 8 hr
[11] = biological target: monomeric and dimeric STAT3 protein (Homo sapiens, UniProt P40763); test: Native electrophoresis and immunoblotting of STAT3 monomer/dimer; assay type: cell-based; conditions: MOLM-16, 1 μM, within 5 hr
SUP-M2 tumor = test: SUP-M2 xenograft efficacy; assay type: in vivo, mice
Method in brief: as §2

[12] = Body weight and signs of toxicity in efficacy experiments; assay type: in vivo, mice; conditions: all efficacy experiments
Method in brief: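 Animal weights and signs of toxicity were recorded 2–3 times per week in NOD/SCID female mice with subcutaneous xenografts. Mice received test compound or vehicle (10% PEG400 + 90% PBS) on the indicated schedules.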

SU-DHL-1 xenograft = SU-DHL-1 xenograft efficacy; assay type: in vivo, mice
Method in brief: as §2

[13] = biological target: DNA binding activity of STAT3 (Homo sapiens, UniProt P40763); test: STAT3 DNA binding activity assay on nuclear extracts; assay type: cell-based; conditions: 1 μM, 8 hr, MOLM-16 and SU-DHL-1
Method in brief: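 Nuclear extraction: cells were swelled 15 min on ice in hypotonic HEPES pH 7.9/10 mM KCl buffer with DTT and phosphatase/protease inhibitors. NP-40 was added (0.5% final), and nuclei were extracted 15 min at 4°C in 0.4 M NaCl HEPES buffer, then cleared at 5,000 × g. ELISA: 5 μg extract was bound 1 hr at room temperature in TransAM STAT ELISA wells. Wells then received STAT antibody (1:1000, 1 hr), HRP secondary (1 hr) and colour development.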

[14] = 100 mg/kg weekly or 50 mg/kg twice weekly for 4 weeks
[15] = i.v. 50 and 100 mg/kg, three times a week for three weeks

STAT2, sequence (P52630 138-702): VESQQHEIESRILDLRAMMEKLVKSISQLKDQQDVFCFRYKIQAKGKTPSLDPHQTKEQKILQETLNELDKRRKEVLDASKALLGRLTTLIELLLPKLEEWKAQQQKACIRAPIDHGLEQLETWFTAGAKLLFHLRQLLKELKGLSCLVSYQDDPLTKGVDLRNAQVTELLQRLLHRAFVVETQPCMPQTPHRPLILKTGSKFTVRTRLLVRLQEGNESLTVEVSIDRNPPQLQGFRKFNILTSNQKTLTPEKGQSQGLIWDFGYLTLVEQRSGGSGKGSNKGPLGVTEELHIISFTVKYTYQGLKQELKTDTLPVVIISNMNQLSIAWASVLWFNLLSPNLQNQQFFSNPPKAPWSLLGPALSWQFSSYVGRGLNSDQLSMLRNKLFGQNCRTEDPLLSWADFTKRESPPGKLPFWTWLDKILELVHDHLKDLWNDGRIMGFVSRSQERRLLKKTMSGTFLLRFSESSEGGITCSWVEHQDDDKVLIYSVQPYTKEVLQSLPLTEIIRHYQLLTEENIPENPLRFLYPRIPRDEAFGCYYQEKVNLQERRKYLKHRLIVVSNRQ
DNA binding activity of STAT3, sequence (P40763 whole entry): as the sequence (P40763 whole entry) above
monomeric and dimeric STAT3 protein, sequence (P40763 whole entry): as above

For `NC(=O)CC[C@H](NC(=O)[C@@H]1CC[C@@H]2CCN(C(=O)CCCCCC#Cc3cccc4c3CN(C3CCC(=O)NC3=O)C4=O)C[C@H](NC(=O)c3cc4cc(C(F)(F)P(=O)(O)O)ccc4[nH]3)C(=O)N21)C(=O)NC(c1ccccc1)c1ccccc1` (stereo partly drawn) [SD-36, ((2-(((5S,8S,10aR)-8-(((S)-5-amino-1-(benzhydrylamino)-1,5-dioxopentan-2-yl)carbamoyl)-3-(8-(2-(2,6-dioxopiperidin-3-yl)-1-oxoisoindolin-4-yl)oct-7-ynoyl)-6-oxodecahydropyrrolo[1,2-a][1,5]diazocin-5-yl)carbamoyl)-1H-indol-5-yl)difluoromethyl)phosphonic acid], the IC50 [1] was 10 nM, the cell cycle effect [2] was “profound G1 arrest” and the “effect on other STATs” value ([3]; MOLM-16 and SU-DHL-1 cells) was “without effect on other STATs”. For the same compound, the “degradation of STAT1, STAT4 and other STATs” value ([3]; human PBMCs, 24 hr) was “failed to degrade”, the Kd (STAT2) was roughly 5000 nM and the “AML cell lines with strong growth-inhibitory activity” value ([4]; 9 AML cell lines) was 1 of 9. For the same compound, the “lymphoma cell lines with potent activity” value ([4]; 9 lymphoma cell lines) was 5 of 9, the “persistence of regression after cessation of treatment” value (MOLM-16 tumors; [14]) was “at least 2 weeks” and the tumor response (MOLM-16 tumors; [14]) was “complete tumor regression”. For the same compound, the tumor growth (MOLM-16 tumors; 25 and 50 mg/kg weekly for 4 weeks) was “effectively inhibited tumor growth”, the “expression of c-Myc” value [5] was “reduced” and the Ki (STAT3 [6]) was 11 nM. For the same compound, the IC50 (MOLM-16) was 35 nM, the “STAT3 protein level in MOLM-16 tumors, of controls” value (STAT3 [7]; 4 days after a single dose) was less than 50% and the “depletion of STAT3 protein in MOLM-16 and SU-DHL-1 tumors” value (STAT3 [7]; single dose, 6 hr) was “near-complete depletion”. The “persistence of near-complete STAT3 depletion” value (STAT3 [7]; single dose, MOLM-16 and SU-DHL-1 tumors) was greater than 24 h, the “duration of reduced STAT3 protein level” value (STAT3 [7]; single i.v. dose) was greater than 4 days and the “STAT3 protein depleted in MOLM-16 tumors” value (STAT3 [7]; single i.v. dose 25 mg/kg, 1 hr) was greater than 80%. For the same compound, the STAT3 protein depleted (STAT3 [8]; DEL, 250 nM, 7 hr) was greater than 50%, the STAT3 protein depleted (STAT3 [8]; KI-JK, 250 nM, 7 hr) was greater than 50% and the “levels of activated pSTAT3 (Y705)” value (STAT3 [8]; MOLM-16, 0.25 μM) was “effectively reduced”. The STAT3 protein depleted (STAT3 [8]; MOLM-16, 250 nM, 4 hr) was greater than 90%, the “cellular STAT3 protein in SD-36 insensitive cell lines” value (STAT3 [8]; SD-36 insensitive cell lines) was “effectively depleted” and the STAT3 protein depleted (STAT3 [8]; SU-DHL-1, 250 nM, 7 hr) was greater than 50%. For the same compound, the hook effect (STAT3 [8]; concentrations as high as 10 μM, all cell lines tested) was “not observed”, the “levels of STAT3 protein in PBMCs” value (STAT3 [8]; human PBMCs, 24 hr) was “potently and effectively reduced” and the “levels of IKZF1, IKZF3 and CK1α” value [9] was “very modest effect”. The “protein levels of GSPT1” value [9] was “not affected”, the “numbers of neutrophils and platelets” value ([10]; 100 mg/kg, three times a week for three weeks) was “slightly increased” and the “creatinine, blood urea nitrogen, calcium, albumin and total blood protein” value ([10]; data not shown) was “no significant effect”. The “counts of red or white blood cells, lymphocytes, monocytes or eosinophils” value [10, 15] was “no significant changes”, the “systemic toxicity by body weight, organ coefficient and hematology” value [10, 15] was “no obvious systemic toxicity” and the “histology of mouse tissues” value ([10]; mouse, in vivo) was “no significant effects”. The body weight ([10]; reversible one week after withdrawal) was “moderate body weight gain”, the “expression of a set of STAT3 target genes” value (STAT3 target genes) was “significantly down-regulated” and the “monomeric and dimeric STAT3 protein” value [11] was “completely depletes”. The tumor growth (SUP-M2 tumor; 50 mg/kg three times per week) was “completely inhibited tumor growth”, the tumor response (SUP-M2 tumor; 100 mg/kg three times per week, tumor free until day 30) was “Complete tumor regression” and the “tumors with complete tumor regression” value (SUP-M2 tumor; 100 mg/kg twice a week for 3 weeks, day 29) was 5 out of 7. For the same compound, the “weight loss or other signs of toxicity” value [12] was “no significant weight loss”, the “tumor growth inhibited compared to the vehicle control” value (SU-DHL-1 xenograft; 50 mg/kg weekly) was 50% and the tumor response (SU-DHL-1 xenograft; 100 mg/kg on day 1, 3 and 5 per week) was “complete tumor regression”. The tumor response (SU-DHL-1 xenograft; 100 mg/kg weekly) was “rapid and complete tumor regression”, the tumors completely regressed (SU-DHL-1 xenograft; 100 mg/kg weekly, after 2 doses, by day 12) was 7 out of 7 and the “mice with no tumor returning” value (SU-DHL-1 xenograft; 100 mg/kg weekly, day 122, >100 days after the last dosing) was 6 out of 7. For the same compound, the tumor growth (SU-DHL-1 xenograft; 25 and 50 mg/kg on day 1, 3 and 5 per week) was “effectively inhibited tumor growth”, the tumor volume reduced (SU-DHL-1 xenograft; single dose 100 mg/kg, day 6) was 80% and the “DNA binding activity of STAT3” value [13] was “abolishes”.
